Results taken from the RNAGym collection of RNA variant scans (doi:10.1126/science.aae0568).
This sample holds only a part of the variants without activity.

B1: tRNA (parent)
chain: GUUCCGUUGGCGUAAUGGUAACGCGUCUCCCUCCUAAGGAGAAGACUGCGGGUUCGAGUCCCGUACGGAACG

Variants of: B1
Assay: yeast fitness relative to wild type (ratio to wild type); higher = fitter; tRNA-Arg(CCU), competitive growth, 37 C, YPD
Summary of the method: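 For this measurement, the tRNA-Arg(CCU) gene was varied by chemical synthesis at a 3% per-site mutation rate across 69 sites, and each variant was placed at the native genomic locus in Saccharomyces cerevisiae. The pooled strains went through a 24-hour competition in YPD at 37°C in six parallel replicates, with amplicons from start and end populations read by 100-nucleotide paired-end sequencing. Darwinian fitness relative to wild type followed from the change in each genotype's frequency. Genotypes needed ≥ 100 starting reads, and estimates < 0.5 were set to 0.5.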

Point of comparison: U3A C5A G67A, yeast fitness 0.548. Against it:
- U3A U13G A70C — higher, 0.784
- U3A C34U A43G C49A G52A — lower, ≤ 0.5
- U3A G6A U16A C24G A37U C49U C62U — higher, 0.61
- U3A C61A — higher, 0.778
- U3A C61G — higher, 0.767
- U3A G23C — higher, 0.653
- U3A C22G C24U G39A — lower, ≤ 0.5
- U3A C11U U13C C31A — lower, ≤ 0.5
- U3A C24G C29U A36G — higher, 0.639
- U3A C30U G52A — lower, ≤ 0.5
- U3A G10C C24G A37U G38A G48C — lower, ≤ 0.5
- U3A C5A C33G C34U — higher, 0.634
- U3A C46U G48A — higher, 0.695
- U3A G51A A65G A69C — lower, 0.544
- U3A C11G G17C C24G C46A G68C — higher, 0.553
- U3A C24G C33G G51A U53A G56A G67C — lower, ≤ 0.5
- U3A C46A C66U — higher, 0.734
- U3A G18C U28A — lower, ≤ 0.5
- U3A C34G A45G — lower, 0.537
- U3A G38A C66U — lower, ≤ 0.5
- U3A U32G G39C G52C — lower, ≤ 0.5
- U3A G6A — higher, 0.981
- U3A G48A C49G — higher, 0.574
- U3A G48C C55A C66G G67C — lower, ≤ 0.5
- U3A C49U A65G — higher, 0.711
- U3A G12A C24U A45U U64C — lower, ≤ 0.5
- U3A C29G C60G — lower, ≤ 0.5
- U3A C30U A42G — higher, 0.757
- U3A C49A U53G A57U — higher, 0.798
- U3A G9C G56C — lower, ≤ 0.5
- U3C A14C A20C — lower, ≤ 0.5
- U3A C27U A36G A70U — higher, 0.729
- U3A C27U A36G — higher, 0.594
- U3A U8A C31G A40C G58C C62A G68A — lower, ≤ 0.5
- U3A G51C — lower, ≤ 0.5
- U3A G17A C22U U64C — lower, ≤ 0.5
- U3A G12A C46G — higher, 0.657
- U3A C24G — higher, 0.645
- U3A C24U — higher, 0.765
- U3A C27U A69C — higher, 0.713
- U3A U64C G68C — higher, 0.586
- U3A C27G — higher, 0.643
- U3A C27A — higher, 0.86
- U3A G18A A45G A57C — lower, ≤ 0.5
- U3A C5G C29G A36C C49U U53G — lower, ≤ 0.5
- U3A C24G U47C A57U — lower, ≤ 0.5
- U3A C24U A40U G48A — lower, ≤ 0.5
- U3A C5G G10A C31U C33G G48C — lower, ≤ 0.5
- U3A G25A A69C — higher, 0.773
- U3A G17A — higher, 0.829
- U3A C24U C46U G48A C49G — lower, ≤ 0.5
- U3C A14C A21G A37U C49A C60G — higher, 0.629
- U3A G44A A45C U53A C55A U59C C62U — lower, 0.534
- U3A C11G A14C C24G C31A — lower, ≤ 0.5
- U3A C22G C33G G51A — lower, ≤ 0.5
- U3A U16C C33G C46U — lower, ≤ 0.5
- U3A C5A G12C G25A C30U — lower, ≤ 0.5
- U3A U19A A57G — higher, 0.751
- U3A G9C C27G — lower, ≤ 0.5
- U3A C31A C34A A37C — higher, 0.661
- U3A G6U G12C C22A C55G — lower, ≤ 0.5
- U3A G17A C22U A43C A69C — lower, ≤ 0.5
- U3A G9A A15C C27U A57U C62A — higher, 0.667
- U3A C24U C30U — lower, ≤ 0.5
- U3C A14G C34G A43C — lower, ≤ 0.5
- U3A U54G — higher, 0.595
- U3A C30G C31U C61U — lower, ≤ 0.5
- U3A C11U C29A A42G A57C — lower, ≤ 0.5
- U3A C27G C31U C33U A42C C49U — lower, ≤ 0.5
- U3A C34A C60U — lower, ≤ 0.5
- U3A U16C — higher, 0.824
- U3A G12A A20C C29G G67A — lower, ≤ 0.5
- U3A G12A U19A — higher, 0.763
- U3A C24A C27U G56C C66U — lower, ≤ 0.5
- U3A C31U G52A — higher, 0.614
- U3A G9C G39A C55U A70C — lower, ≤ 0.5
- U3A G9A A14C C55U A70G — lower, ≤ 0.5
- U3A C31G A43U C60G A65C G67C — higher, 0.664
- U3A G17A C22U A70C — lower, 0.528
- U3A G9C C34U — the same, 0.548
- U3A U8C C30G C33U — lower, ≤ 0.5
- U3A C11A C33U A37U G39C — lower, ≤ 0.5
- U3A U13A G23C A36C — lower, 0.529
- U3C A14G C29G A37U A42G — higher, 0.609
- U3A G12A C24G C29U A36G — lower, ≤ 0.5
- U3A G17A C22U C46G — lower, ≤ 0.5
- U3A G48C — higher, 0.842
- U3A G48A — higher, 0.844
- U3A C29G A40U G41C A42C — lower, ≤ 0.5
- U3A C5G C46G U53A — lower, 0.527
- U3A C22G C29U A65C — lower, ≤ 0.5
- U3A G9C G67C — lower, ≤ 0.5
- U3A G6C C55U G63A — lower, ≤ 0.5
- U3A C31U A45U G68C — lower, ≤ 0.5
- U3A C31U A40C G48A G68C — lower, ≤ 0.5
- U3A C66U — higher, 0.891
- U3A C30G C33U — lower, 0.536
- U3A G18A — higher, 0.661
- U3A U7A A15C C55G — lower, ≤ 0.5
- U3A C29U U59G C66U — lower, ≤ 0.5
- U3A U16G C46U U54A — lower, ≤ 0.5
- U3A C22G C29U — higher, 0.55
- U3A G9A C29U — higher, 0.751
- U3A U64C — higher, 1.01
- U3A U64G — higher, 0.831
- U3A C46U G56C A69U — lower, ≤ 0.5
- U3A G17C G38A — higher, 0.557
- U3A G25C C34U G41A C49G — lower, ≤ 0.5
- U3A C27G C62U A65U — lower, ≤ 0.5
- U3A C5G A21U — lower, 0.539
- U3C A14G U19A — higher, 0.761
- U3A C46A G56A — higher, 0.713
- U3A G25A — higher, 1.09
- U3A C62U — higher, 0.961
- U3A G9A A14G C49U — lower, ≤ 0.5
- U3A G12C U13C C66U — higher, 0.664
- U3A U16C A20C A45G — lower, ≤ 0.5
- U3A U8C G38C — lower, ≤ 0.5
- U3A C22G C29U G63C C66U — lower, ≤ 0.5
- U3A G9C C24G C30U C34A G51A — lower, ≤ 0.5
- U3A U7A C30U G50C U59C — lower, ≤ 0.5
- U3A G25C G67C — higher, 0.567
- U3A C22G C27G U59G A69G — lower, ≤ 0.5
- U3A U13C C29A A43G — lower, ≤ 0.5
- U3A U13C C29A U32A A43G G67C — lower, ≤ 0.5
- U3A U16C C33G — higher, 0.661
- U3A U13A G23C A36C A70C — higher, 0.596
- U3A U26C C31U A40C — lower, ≤ 0.5
- U3A U35C G63C — lower, ≤ 0.5
- U3A G9C A65C — lower, ≤ 0.5
- U3A G41A A69U — higher, 0.617
- U3A G9A U19A C61G — lower, ≤ 0.5
- U3A C46U A69C — higher, 0.76
- U3A C11G G41C — higher, 0.61
- U3A C33U U59C — lower, ≤ 0.5
- U3A U8G C27A C61A G67A — lower, ≤ 0.5
- U3A C46G U47C — higher, 0.675
- U3A G18C A43C G58C — lower, ≤ 0.5
- U3A U19C C61G — lower, ≤ 0.5
- U3A U54G A57C — lower, ≤ 0.5
- U3A C11U A20C U32A C62U G63A — lower, ≤ 0.5
- U3A C22U — higher, 0.738
- U3A G25A G58A — higher, 0.782
- U3A U16A C22U U35A A36C G38U G48C — lower, ≤ 0.5
- U3A C31U U53A — lower, 0.518
- U3C A14C A40U — lower, ≤ 0.5
- U3A C22G C30U U32G U53C G68C A70G — lower, ≤ 0.5
- U3A C46A G63A A69C — higher, 0.731
- U3A C5U C31G C62G A69U — higher, 0.554
- U3A C5U A43G — higher, 0.607
- U3A U8A — higher, 0.723
- U3A U8C — higher, 0.925
- U3A C5A C66U — lower, ≤ 0.5
- U3A G10C A36U A40C — lower, ≤ 0.5
- U3A U26G C49A C60A — lower, ≤ 0.5
- U3A U7C C62G G63C — higher, 0.586
- U3A C11G A14C C24G — higher, 0.653
- U3A C29G G52A C66G — lower, ≤ 0.5
- U3A U16C G68C — lower, ≤ 0.5
- U3A C5U G18C U54A G56A A70G — lower, ≤ 0.5
- U3A U7C C27G C29G C34U — lower, 0.528
- U3A G58C C60U C66G — lower, ≤ 0.5
- U3A U7G A14U G25A G41C — lower, ≤ 0.5
- U3A U35A C60G — higher, 0.593
- U3A C61U G67A — higher, 0.562
- U3A G50C — higher, 0.727
